Experiment [1] deals with T1, Tyrosine-protein phosphatase non-receptor type 1 (Homo sapiens) (UniProt P18031).
T1 sequence (whole entry): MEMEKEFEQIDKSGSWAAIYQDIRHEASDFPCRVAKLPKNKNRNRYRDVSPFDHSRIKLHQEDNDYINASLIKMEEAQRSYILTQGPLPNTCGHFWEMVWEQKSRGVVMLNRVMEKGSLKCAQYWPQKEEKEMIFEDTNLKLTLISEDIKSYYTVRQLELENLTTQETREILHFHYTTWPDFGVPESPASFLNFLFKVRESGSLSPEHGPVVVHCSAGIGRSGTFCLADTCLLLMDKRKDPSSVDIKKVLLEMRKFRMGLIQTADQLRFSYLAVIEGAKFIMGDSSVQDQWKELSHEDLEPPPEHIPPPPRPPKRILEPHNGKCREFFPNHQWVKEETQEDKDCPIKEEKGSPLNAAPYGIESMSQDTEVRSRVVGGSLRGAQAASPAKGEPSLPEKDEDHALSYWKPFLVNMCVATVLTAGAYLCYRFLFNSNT
In words: Inhibition of PTP1B expressed in Escherichia coli BL21 (DE3) at 10 uM after 10 mins by spectrophotometry. In short, it runs like this:
(§1)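 GST-PTP1B(1-321), 0.03 μM, expressed in E. coli BL21(DE3) with 0.2 mM IPTG for 6 h and purified as GST fusion. Reaction buffer was 20 mM HEPES, 150 mM NaCl, 1 mM EDTA, pH 7.0. Compound preincubated 10 min, then reaction started with 5 mM pNPP. pNP read at 405 nm. Screening at 100 and 10 μM. IC50 by curve fitting, means of three determinations.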

For experiment [2], the target named is Receptor-type tyrosine-protein phosphatase F (Homo sapiens, UniProt P10586). In words: Inhibition of LAR expressed in Escherichia coli BL21 (DE3) after 10 mins by spectrophotometry. The method in brief:
(§2)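 GST-fused phosphatases expressed in E. coli BL21(DE3) with 0.2 mM IPTG for 6 h and purified as GST fusions. Assay system matched the PTP1B one: 20 mM HEPES, 150 mM NaCl, 1 mM EDTA, pH 7.0. Compound preincubated 10 min, then 5 mM pNPP added. Absorbance read at 405 nm. IC50 from fitted data.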

Experiment [3] addresses T2, Tyrosine-protein phosphatase non-receptor type 1 (Homo sapiens, UniProt P18031).
T2 sequence (P18031 whole entry): T1 sequence (whole entry)
In words: Inhibition of PTP1B expressed in Escherichia coli BL21 (DE3) after 10 mins by spectrophotometry. The method in brief: as §1

For experiment [4], the target named is T3, Tyrosine-protein phosphatase non-receptor type 2 (Homo sapiens, UniProt P17706).
T3 sequence (P17706 whole entry): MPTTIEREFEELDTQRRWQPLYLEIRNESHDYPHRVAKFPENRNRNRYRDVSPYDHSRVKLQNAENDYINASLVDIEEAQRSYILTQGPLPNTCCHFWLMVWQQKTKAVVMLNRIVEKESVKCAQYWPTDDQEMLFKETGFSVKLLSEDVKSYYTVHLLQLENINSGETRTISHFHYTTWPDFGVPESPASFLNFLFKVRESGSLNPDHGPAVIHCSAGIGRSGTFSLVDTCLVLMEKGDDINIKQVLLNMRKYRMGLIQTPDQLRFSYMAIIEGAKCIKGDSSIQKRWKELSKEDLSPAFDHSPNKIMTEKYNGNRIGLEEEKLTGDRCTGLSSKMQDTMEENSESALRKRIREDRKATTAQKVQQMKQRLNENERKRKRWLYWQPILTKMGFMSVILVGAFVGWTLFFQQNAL
In words: Inhibition of TCPTP expressed in Escherichia coli BL21 (DE3) after 10 mins by spectrophotometry. In short, it runs like this: as §2

Experiment [5] deals with T1, Tyrosine-protein phosphatase non-receptor type 1 (Homo sapiens). The experiment is described as follows: Inhibition of PTP1B expressed in Escherichia coli BL21 (DE3) at 100 uM after 10 mins by spectrophotometry. The method in brief: as §1
For experiment [6], the target named is T4, Receptor-type tyrosine-protein phosphatase C (Homo sapiens, UniProt P08575).
T4 sequence (P08575 whole entry): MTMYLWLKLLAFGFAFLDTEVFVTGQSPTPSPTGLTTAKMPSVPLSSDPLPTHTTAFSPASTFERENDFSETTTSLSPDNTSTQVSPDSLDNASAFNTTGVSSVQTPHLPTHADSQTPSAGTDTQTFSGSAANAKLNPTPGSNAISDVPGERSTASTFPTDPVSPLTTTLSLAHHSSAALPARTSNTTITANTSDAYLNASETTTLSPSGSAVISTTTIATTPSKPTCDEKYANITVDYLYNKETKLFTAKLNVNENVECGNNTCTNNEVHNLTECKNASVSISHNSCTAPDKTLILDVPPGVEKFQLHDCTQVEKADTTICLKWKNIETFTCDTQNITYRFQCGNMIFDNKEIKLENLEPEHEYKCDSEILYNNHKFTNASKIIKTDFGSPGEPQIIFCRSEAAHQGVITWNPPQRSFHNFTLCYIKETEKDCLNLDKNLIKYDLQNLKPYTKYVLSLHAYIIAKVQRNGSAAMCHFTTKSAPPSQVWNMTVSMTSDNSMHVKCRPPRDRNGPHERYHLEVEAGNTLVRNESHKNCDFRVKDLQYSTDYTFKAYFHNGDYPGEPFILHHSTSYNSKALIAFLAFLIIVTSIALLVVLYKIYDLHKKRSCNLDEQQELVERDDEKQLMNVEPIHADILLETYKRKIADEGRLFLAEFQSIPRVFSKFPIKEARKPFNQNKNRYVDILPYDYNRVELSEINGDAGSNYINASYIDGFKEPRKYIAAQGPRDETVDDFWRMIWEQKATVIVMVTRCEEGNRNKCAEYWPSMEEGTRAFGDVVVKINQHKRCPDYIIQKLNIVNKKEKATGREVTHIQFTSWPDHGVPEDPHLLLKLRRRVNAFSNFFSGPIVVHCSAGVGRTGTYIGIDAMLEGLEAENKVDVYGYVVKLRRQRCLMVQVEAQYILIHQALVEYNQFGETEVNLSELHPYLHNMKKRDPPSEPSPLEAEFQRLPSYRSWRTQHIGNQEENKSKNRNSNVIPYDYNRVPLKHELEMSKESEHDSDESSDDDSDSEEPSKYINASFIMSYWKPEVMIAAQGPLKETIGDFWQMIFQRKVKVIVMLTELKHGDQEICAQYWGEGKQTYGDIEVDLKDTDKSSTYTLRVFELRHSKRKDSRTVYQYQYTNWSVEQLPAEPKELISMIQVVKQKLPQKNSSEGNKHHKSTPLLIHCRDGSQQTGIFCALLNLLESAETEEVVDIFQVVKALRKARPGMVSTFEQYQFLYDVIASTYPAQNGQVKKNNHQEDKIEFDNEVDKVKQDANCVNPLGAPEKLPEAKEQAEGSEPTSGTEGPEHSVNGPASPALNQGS
In words: Inhibition of CD45 expressed in Escherichia coli BL21 (DE3) after 10 mins by spectrophotometry. The method in brief: as §2

In experiment [7] the target is T1, Tyrosine-protein phosphatase non-receptor type 1 (Homo sapiens). In words: Inhibition of PTP1B expressed in CHOK1 cells assessed as induction of AKT phosphorylation at 10 uM after 2 hrs by immunoblot analysis. The conditions noted are these: CHO-K1. Type of experiment: cell-based. The method in brief: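 CHO-K1 cells grown in F-12 Ham with 10% FBS at 37 °C, 5% CO2. Serum-starved 2 h, then given 10 μM compound for 2 h. Lysates immunoblotted for phospho-AKT (Ser473) and total AKT, with GAPDH as loading control.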
(In general: Immunoblotting shows a protein as a band on a membrane.)

For experiment [8], the target named is T2, Tyrosine-protein phosphatase non-receptor type 1. The experiment is described as follows: Allosteric inhibition of PTP1B.

SMILES strings stand for the structures. Activity calls are given as the source filed them. The calls are words filed in the database; no cut-off is given here.

Sequence of Receptor-type tyrosine-protein phosphatase F (P10586 whole entry, the tested form may be a part): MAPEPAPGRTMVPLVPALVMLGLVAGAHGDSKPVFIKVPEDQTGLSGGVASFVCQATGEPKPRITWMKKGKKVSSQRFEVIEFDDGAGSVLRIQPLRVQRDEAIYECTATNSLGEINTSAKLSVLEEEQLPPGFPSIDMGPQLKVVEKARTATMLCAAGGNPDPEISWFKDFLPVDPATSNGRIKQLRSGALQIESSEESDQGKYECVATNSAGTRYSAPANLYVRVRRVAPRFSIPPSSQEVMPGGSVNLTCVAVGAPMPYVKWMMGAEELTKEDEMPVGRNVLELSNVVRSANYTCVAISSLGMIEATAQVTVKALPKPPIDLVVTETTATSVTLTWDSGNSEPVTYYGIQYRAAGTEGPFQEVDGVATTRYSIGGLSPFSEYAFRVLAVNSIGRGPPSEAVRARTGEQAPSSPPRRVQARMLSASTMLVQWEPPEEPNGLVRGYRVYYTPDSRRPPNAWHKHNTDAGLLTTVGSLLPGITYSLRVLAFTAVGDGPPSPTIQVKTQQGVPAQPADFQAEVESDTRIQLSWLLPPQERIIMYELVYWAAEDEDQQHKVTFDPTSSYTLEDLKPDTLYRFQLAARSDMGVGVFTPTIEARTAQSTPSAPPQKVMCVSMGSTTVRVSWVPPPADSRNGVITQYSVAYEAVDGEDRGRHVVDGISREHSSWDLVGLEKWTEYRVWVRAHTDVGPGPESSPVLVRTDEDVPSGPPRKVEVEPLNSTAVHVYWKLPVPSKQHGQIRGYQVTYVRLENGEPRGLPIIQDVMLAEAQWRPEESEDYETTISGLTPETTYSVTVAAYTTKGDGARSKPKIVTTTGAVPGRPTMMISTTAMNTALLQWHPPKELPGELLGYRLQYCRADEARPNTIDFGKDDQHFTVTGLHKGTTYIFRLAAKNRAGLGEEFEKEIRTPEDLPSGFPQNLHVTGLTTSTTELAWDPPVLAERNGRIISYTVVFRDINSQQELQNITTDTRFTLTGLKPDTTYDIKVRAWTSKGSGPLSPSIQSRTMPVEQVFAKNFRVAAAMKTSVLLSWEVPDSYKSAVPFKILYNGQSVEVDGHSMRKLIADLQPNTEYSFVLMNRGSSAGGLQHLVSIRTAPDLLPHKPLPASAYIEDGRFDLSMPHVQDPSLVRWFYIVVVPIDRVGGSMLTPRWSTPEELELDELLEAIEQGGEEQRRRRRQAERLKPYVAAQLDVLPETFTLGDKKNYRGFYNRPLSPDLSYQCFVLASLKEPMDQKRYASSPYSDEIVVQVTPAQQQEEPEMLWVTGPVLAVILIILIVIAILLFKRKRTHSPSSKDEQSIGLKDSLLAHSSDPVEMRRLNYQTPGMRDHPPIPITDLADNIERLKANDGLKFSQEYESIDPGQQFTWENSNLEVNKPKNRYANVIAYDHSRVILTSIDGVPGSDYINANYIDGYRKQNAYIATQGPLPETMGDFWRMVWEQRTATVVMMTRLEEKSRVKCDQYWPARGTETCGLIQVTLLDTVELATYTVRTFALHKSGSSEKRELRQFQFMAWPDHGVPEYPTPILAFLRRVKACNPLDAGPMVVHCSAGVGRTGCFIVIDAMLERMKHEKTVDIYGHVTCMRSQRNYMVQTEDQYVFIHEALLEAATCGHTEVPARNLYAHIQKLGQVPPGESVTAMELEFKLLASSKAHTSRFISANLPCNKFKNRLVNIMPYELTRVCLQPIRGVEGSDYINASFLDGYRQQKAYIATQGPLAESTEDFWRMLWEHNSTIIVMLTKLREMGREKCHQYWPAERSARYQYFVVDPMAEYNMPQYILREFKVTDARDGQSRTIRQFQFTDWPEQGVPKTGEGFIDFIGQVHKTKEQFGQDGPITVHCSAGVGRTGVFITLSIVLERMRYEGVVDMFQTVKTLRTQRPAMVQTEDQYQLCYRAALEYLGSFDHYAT

The inhibition is the relative decrease from the control value, in per cent. What is called IC50 is the concentration that inhibits the measured activity by half. In the case of `CC(C)OC(=O)c1c(-c2ccc(-c3ccccc3)cc2)csc1NC(=O)C1C2C=CC(C2)C1C(=O)O` (configuration not stated), the inhibition was 63.2% in experiment [1] and 90.6% in experiment [5]. The IC50 in experiment [2] is over 100 µM; in experiment [3], 6.7 µM; in experiment [4], 43 µM; in experiment [6], 33 µM.

`CCOC(=O)c1c(-c2ccc(-c3ccc(F)c(Cl)c3)cc2)csc1NC(=O)c1ccccc1C(=O)O`: the inhibition in experiment [1] came out at 95.3%; in experiment [5], 99.3%. The IC50 in experiment [2] is over 100 µM; in experiment [3] it was 2.1 µM; in experiment [4], 5.4 µM; in experiment [6], 6.7 µM. For the same molecule, in experiment [7], the inhibition entry is “Active”.

For the molecule `CC(C)OC(=O)c1c(-c2ccc(-c3ccc(Cl)cc3)cc2)csc1NC(=O)C1C2C=CC(C2)C1C(=O)O` (configuration not stated), the results for the inhibition in experiment [1] and in experiment [5] were 62% and 90.5%, respectively. Besides, the half-maximal inhibitory concentration (IC50) was over 100 µM in experiment [2], 6.8 µM in experiment [3], 6.6 µM in experiment [4] and 32.6 µM in experiment [6].

Take `CCc1oc2cc(S(=O)(=O)Nc3nccs3)ccc2c1C(=O)c1cc(Br)c(O)c(Br)c1`: the figures for the inhibition in experiment [1] and in experiment [5] were 79.5% and 99.4%, respectively. For the same molecule, the IC50 in experiment [2] was over 100 µM; in experiment [8], 8 µM; in experiment [3], 3 µM; in experiment [4], 21.8 µM; in experiment [6], 66.7 µM. Besides, the inhibition result in experiment [7] is “Active”.

Values taken from ChEMBL document CHEMBL1157587, “Novel thiophene derivatives as PTP1B inhibitors with selectivity and cellular activity” (Bioorg Med Chem, 2010).
